Test results as given in ChEMBL document CHEMBL1148824, “Quinazolinone derivatives as orally available ghrelin receptor antagonists for the treatment of diabetes and obesity” (J Med Chem, 2007).
In brackets after ≈: the same amount, converted by molar mass. Activity calls are given as the source filed them. The rule behind the calls is not given here.

Experiments:
[1] = biological target: T1, Growth hormone secretagogue receptor type 1 (Homo sapiens, UniProt Q92847); experiment: Antagonist activity at human recombinant GHSR1a expressed in HEK293F cells by [35S]GTP-gamma-S binding assay; assay type: functional, cell-based
T1 sequence (Q92847 whole entry): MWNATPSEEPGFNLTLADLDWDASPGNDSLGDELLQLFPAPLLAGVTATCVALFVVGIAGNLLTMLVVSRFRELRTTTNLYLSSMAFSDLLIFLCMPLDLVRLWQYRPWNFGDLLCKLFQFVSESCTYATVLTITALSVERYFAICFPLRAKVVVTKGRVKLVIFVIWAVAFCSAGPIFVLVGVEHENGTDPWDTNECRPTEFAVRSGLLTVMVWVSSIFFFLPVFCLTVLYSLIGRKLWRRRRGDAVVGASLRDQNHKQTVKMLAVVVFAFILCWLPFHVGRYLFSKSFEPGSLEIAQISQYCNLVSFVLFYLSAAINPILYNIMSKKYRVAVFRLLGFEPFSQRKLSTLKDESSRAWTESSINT
Procedure, shortened: (§1)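 Functional read-out as GTPγS binding to membranes from HEK293F cells overexpressing recombinant GHS-R1a; values are the mean of at least two replicates.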

[2] = biological target: Ghrelin receptor (Ovis aries, UniProt Q8MHZ5); experiment: Displacement of [125I]ghrelin from ovine recombinant GHSR1a expressed in HEK293F cells after 6 hrs by scintillation proximity assay; assay type: cell-based
Sequence of Ghrelin receptor (Q8MHZ5 whole entry): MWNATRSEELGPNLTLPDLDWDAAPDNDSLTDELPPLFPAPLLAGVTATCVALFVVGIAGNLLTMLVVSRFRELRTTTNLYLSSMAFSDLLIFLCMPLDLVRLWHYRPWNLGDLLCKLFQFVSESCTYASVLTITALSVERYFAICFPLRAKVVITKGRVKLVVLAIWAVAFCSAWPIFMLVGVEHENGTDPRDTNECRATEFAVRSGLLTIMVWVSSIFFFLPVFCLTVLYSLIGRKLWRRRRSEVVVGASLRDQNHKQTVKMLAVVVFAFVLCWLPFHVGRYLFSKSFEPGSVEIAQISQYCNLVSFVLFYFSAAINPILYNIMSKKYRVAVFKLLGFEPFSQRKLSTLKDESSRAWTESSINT

[3] = Cmax in Wistar rat at 3 mg/kg, po; assay type: ADME, organism-based; set-up: dose 3 mg/kg, route oral; conditions: in vivo
Procedure, shortened: (§2)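 Wistar rat pharmacokinetic screen; single oral dose of 3 mg/kg in PEG400/methanesulfonic acid (80:20) vehicle; plasma exposure measured.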

[4] = biological target: T1, Growth hormone secretagogue receptor type 1; experiment: Agonist activity at human recombinant GHSR1a expressed in HEK293F cells assessed as stimulation of [35S]GTP-gamma-S binding relative to ghrelin; assay type: functional, cell-based; procedure, shortened: as §1
[5] = biological target: Cytochrome P450 2D6 (Homo sapiens, UniProt P10635); experiment: Inhibition of CYP2D6; assay type: ADME
Sequence of Cytochrome P450 2D6 (P10635 whole entry): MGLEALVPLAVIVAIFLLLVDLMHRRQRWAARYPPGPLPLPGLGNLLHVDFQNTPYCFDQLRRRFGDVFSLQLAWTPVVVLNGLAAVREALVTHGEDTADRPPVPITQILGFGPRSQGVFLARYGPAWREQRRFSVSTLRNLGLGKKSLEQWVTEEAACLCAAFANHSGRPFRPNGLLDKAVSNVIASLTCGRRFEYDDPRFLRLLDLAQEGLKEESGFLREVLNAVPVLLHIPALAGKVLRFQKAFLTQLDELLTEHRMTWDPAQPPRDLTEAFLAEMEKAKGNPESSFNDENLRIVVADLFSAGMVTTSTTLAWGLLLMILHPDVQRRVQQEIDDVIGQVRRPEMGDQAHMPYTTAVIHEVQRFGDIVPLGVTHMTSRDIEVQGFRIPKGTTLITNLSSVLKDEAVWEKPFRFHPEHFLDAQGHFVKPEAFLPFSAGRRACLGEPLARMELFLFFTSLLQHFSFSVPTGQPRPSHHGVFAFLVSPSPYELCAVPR

[6] = biological target: T2, 5-hydroxytryptamine receptor 2C (Homo sapiens, UniProt P28335); experiment: Displacement of […] from 5HT2c receptor
T2 sequence (P28335 whole entry): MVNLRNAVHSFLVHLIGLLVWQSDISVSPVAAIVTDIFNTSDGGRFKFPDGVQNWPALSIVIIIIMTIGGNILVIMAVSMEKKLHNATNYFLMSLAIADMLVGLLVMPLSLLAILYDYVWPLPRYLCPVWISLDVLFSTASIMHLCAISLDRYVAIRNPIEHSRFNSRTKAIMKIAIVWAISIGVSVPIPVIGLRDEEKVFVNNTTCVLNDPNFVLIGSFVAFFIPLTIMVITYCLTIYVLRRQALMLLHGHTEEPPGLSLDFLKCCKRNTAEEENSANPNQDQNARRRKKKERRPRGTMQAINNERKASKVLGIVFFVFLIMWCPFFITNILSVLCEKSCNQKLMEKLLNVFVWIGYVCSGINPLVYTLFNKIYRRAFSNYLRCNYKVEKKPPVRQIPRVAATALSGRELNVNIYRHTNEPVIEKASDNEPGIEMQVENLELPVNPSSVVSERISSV

[7] = Aqueous solubility at pH 7.2; assay type: physicochemical
[8] = test system: Rattus norvegicus; experiment: Volume of distribution at steady state in Wistar rat plasma at 0.7 mg/kg, iv; assay type: ADME, organism-based; set-up: dose 0.7 mg/kg, route intravenous; conditions: in vivo
[9] = Cmax in Wistar rat plasma at 3 mg/kg, po; assay type: ADME, organism-based; set-up: dose 3 mg/kg, route oral; procedure, shortened: as §2
[10] = Cmax in Wistar rat plasma at 0.7 mg/kg, iv; assay type: ADME, organism-based; set-up: dose 0.7 mg/kg, route intravenous
[11] = biological target: Motilin receptor (Homo sapiens) (UniProt O43193); experiment: Binding affinity to motilin receptor
Sequence of Motilin receptor (Homo sapiens) (O43193 whole entry): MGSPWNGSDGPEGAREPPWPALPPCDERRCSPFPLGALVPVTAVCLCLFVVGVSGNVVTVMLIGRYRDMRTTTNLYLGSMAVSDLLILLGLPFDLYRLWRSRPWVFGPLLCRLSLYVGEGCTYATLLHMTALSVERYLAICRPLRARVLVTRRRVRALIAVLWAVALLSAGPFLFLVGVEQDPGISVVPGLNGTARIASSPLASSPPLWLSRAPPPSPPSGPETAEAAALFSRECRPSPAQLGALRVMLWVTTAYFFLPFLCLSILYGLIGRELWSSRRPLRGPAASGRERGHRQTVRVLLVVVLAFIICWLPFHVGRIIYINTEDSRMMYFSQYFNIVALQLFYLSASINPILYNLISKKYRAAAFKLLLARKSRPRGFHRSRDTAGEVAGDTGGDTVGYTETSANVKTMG

[12] = test system: Rattus norvegicus; experiment: Decrease in blood glucose level in DIO Wistar rat using at 10 mg/kg after 5 hrs by IPGTT test relative to control; assay type: functional; set-up: scale not given: the % may be the effect or the level left
[13] = Cmax in po dosed DIO C57BL/6 mouse after 5 hrs; assay type: ADME, organism-based; set-up: route oral; conditions: in vivo
[14] = test system: Mus musculus; experiment: Increase in food intake in DIO C57BL/6 mouse at 30 mg/kg, after 5 hrs relative to control; assay type: functional
[15] = AUC (0-t) in Wistar rat plasma at 0.7 mg/kg, iv; assay type: ADME, organism-based; set-up: dose 0.7 mg/kg, route intravenous
[16] = species: Homo sapiens; experiment: Binding affinity to calcium channel L type
[17] = test system: Brain; experiment: Drug level in po dosed DIO C57BL/6 mouse brain after 5 hrs relative to plasma concentration; assay type: ADME, organism-based
[18] = Bioavailability in Wistar rat plasma at 3 mg/kg, po; assay type: ADME, organism-based
[19] = biological target: 5-hydroxytryptamine receptor 2B (Homo sapiens) (UniProt P41595); experiment: Binding affinity to 5HT2b receptor
Sequence of 5-hydroxytryptamine receptor 2B (Homo sapiens) (P41595 whole entry): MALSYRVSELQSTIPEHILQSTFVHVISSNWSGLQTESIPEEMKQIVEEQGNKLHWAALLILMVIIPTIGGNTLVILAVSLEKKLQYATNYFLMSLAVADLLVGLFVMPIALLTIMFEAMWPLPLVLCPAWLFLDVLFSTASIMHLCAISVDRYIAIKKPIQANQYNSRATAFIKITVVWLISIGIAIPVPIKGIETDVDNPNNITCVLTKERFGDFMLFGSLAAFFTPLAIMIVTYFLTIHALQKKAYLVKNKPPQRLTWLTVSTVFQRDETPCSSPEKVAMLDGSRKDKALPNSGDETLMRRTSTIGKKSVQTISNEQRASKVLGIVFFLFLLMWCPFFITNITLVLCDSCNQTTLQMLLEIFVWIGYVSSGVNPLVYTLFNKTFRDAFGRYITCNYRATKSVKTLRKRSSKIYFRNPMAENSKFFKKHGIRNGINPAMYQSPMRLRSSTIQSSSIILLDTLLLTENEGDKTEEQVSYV

[20] = test system: Mus musculus; experiment: Decrease in body weight in DIO C57BL/6 mouse at 30 mg/kg, po after 9 days; assay type: functional
[21] = test system: Mus musculus; experiment: Decrease in body weight in DIO C57BL/6 mouse at 10 mg/kg, po after 9 days; assay type: functional, organism-based; set-up: dose 10 mg/kg
[22] = AUC in Wistar rat plasma at 3 mg/kg, po; assay type: ADME, organism-based; set-up: dose 3 mg/kg, route oral; procedure, shortened: as §2
[23] = biological target: 5-hydroxytryptamine receptor 2A (Homo sapiens) (UniProt P28223); experiment: Binding affinity to 5HT2a receptor
Sequence of 5-hydroxytryptamine receptor 2A (Homo sapiens) (P28223 whole entry): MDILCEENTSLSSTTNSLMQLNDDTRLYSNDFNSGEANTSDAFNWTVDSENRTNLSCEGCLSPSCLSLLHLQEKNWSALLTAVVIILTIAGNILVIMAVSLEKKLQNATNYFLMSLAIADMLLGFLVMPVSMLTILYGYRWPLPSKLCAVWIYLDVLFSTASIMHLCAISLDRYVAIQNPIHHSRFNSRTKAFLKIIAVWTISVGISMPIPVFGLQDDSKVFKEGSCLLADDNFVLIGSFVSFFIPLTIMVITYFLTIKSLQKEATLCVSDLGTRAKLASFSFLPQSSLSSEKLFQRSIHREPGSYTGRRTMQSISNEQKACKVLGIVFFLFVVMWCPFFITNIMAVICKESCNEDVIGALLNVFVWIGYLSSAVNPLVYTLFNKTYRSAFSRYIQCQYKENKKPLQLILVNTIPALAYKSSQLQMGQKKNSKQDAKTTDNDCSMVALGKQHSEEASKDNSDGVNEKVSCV

[24] = test system: Mus musculus; experiment: Decrease in food intake in DIO C57BL/6 mouse at 30 mg/kg, po after 24 hrs relative to control; assay type: functional, organism-based; set-up: dose 30 mg/kg
[25] = test system: Rattus norvegicus; experiment: Half life in Wistar rat plasma at 0.7 mg/kg, iv; assay type: ADME, organism-based; set-up: dose 0.7 mg/kg, route intravenous; conditions: in vivo
[26] = Cmax in Wistar rat plasma at 1 mg/kg, iv; assay type: ADME, organism-based; set-up: dose 1 mg/kg, route intravenous
[27] = Volume of distribution in Wistar rat plasma at 1 mg/kg, iv; assay type: ADME, organism-based; set-up: dose 1 mg/kg, route intravenous; conditions: read-out: Vdss

Compound: CCN1CCC=C(Cn2c(-c3ccccc3C)nc3ccc(-c4ccc(Cl)cc4)cc3c2=O)C1
- Kb [1]: 36 nM
- Ki [2]: 26 nM
- Cmax [3]: 30 nM
- E/Emax [4]: -18%

Compound: CCN1CCCC(CCn2c(-c3ccccc3OC)nc3ccc(-c4ccc(Cl)cc4)cc3c2=O)C1 (stereo not drawn)
- Ki [2]: > 10000 nM

Compound: Cc1ccccc1-c1nc2ccc(Oc3ccc(F)cc3)cc2c(=O)n1CC1CCCNC1 (stereo not drawn)
- Ki [2]: 0.9 nM
- Cmax [3]: 40 nM
- E/Emax [4]: 92%
- EC50 [4]: 6.5 nM

Compound: CCN1CCC[C@H](Cn2c(-c3ccccc3C)nc3ccc(OC(F)(F)F)cc3c2=O)C1
- Ki [2]: 16 nM

Compound: CCN1CCCC(Cn2c(-c3ccccc3C)nc3ccc(OC(F)(F)F)cc3c2=O)C1 (stereo not drawn)
- Kb [1]: 45 nM
- Ki [2]: 24 nM
- Cmax [3]: 240 nM
- E/Emax [4]: 4%

Compound: CCN1CCC[C@H](Cn2c(C(C)C)nc3ccc(-c4ccc(F)cc4)cc3c2=O)C1
- Ki [2]: 40 nM

Compound: Cc1ccccc1-c1nc2ccc(Oc3ccc(F)cc3)cc2c(=O)n1C[C@H]1CCCN(C(C)C)C1 (stereo in doubt; (S)-35)
- Ki [2]: 0.9 nM

Compound: CC(C)c1nc2ccc(-c3ccccc3Cl)cc2c(=O)n1C[C@H]1CCCN(C(C)C)C1
- Ki [2]: 127 nM

Compound: CC(C)c1nc2ccc(Oc3ccc(F)cc3)cc2c(=O)n1C[C@H]1CCCN(C(C)C)C1
- IC50 [5]: 7.2 µM
- Kb [1]: 7.6 nM
- Ki [2]: 4 nM
- Cmax [3]: 210 nM
- Ki [6]: > 1000 nM
- solubility [7]: 100 µM (≈ 43.8 µg/mL)
- E/Emax [4]: -5%

Compound: CCCCN(C)c1ccc2nc(-c3ccccc3OC)n(CC3CCCNC3)c(=O)c2c1 (stereo not drawn)
- Ki [2]: 36 nM

Compound: CC(C)N1CCC[C@H](Cn2cnc3ccc(-c4ccc(Cl)cc4)cc3c2=O)C1
- IC50 [5]: 0.2 µM
- Ki [2]: 440 nM
- Cmax [3]: 200 nM
- Ki [6]: > 1000 nM

Compound: CC(C)c1nc2ccc(-c3ccc(F)cc3)cc2c(=O)n1C[C@H]1CCCN(C(C)C)C1
- Vdss [8]: 0.68 L/kg
- Cmax [9]: 70 ng/mL
- Cmax [10]: 100 ng/mL
- Activity [11]: > 1 µM
- Activity [12]: -20%
- IC50 [5]: 0.15 µM
- Kb [1]: 14 nM
- Ki [2]: 39 nM
- Cmax [13]: 800 nM
- Cmax [3]: 150 nM
- Activity [14]: -17%
- Ki [6]: > 1000 nM
- AUC(0-t) [15]: 580 ng·h/mL
- Activity [16]: > 1 µM
- Drug uptake [17]: 76%
- bioavailability [18]: 69%
- solubility [7]: 280 µM (≈ 118 µg/mL)
- Activity [19]: > 1 µM
- Activity [20]: Active
- E/Emax [4]: 15%
- Activity [21]: Active
- AUC [22]: 1700 ng·h/mL
- Activity [23]: > 1 µM
- Activity [24]: Active
- t1/2 [25]: 16 h

Compound: CC(C)c1nc2ccc(-c3ccccc3Cl)cc2c(=O)n1C[C@@H]1CCCN(C(C)C)C1
- Ki [2]: 1800 nM

Compound: COCCN1CCCC(Cn2c(-c3ccccc3C)nc3ccc(-c4ccc(Cl)cc4)cc3c2=O)C1 (stereo not drawn)
- Kb [1]: 6.4 nM
- Ki [2]: 4 nM
- Cmax [3]: 140 nM
- E/Emax [4]: -20%

Compound: CC(C)N1CCC[C@H](Cn2cnc3ccc(Oc4ccc(F)cc4)cc3c2=O)C1
- IC50 [5]: 21 µM
- Kb [1]: 45 nM
- Ki [2]: 18 nM
- Ki [6]: > 1000 nM
- solubility [7]: 450 µM (≈ 178 µg/mL)
- E/Emax [4]: 2%

Compound: CC(C)c1nc2ccc(-c3ccc(Cl)cc3)cc2c(=O)n1C[C@H]1CCCN(C(C)C)C1
- IC50 [5]: 6.3 µM
- Kb [1]: 77 nM
- Ki [2]: 45 nM
- Cmax [3]: 290 nM
- Ki [6]: > 1000 nM
- solubility [7]: 60 µM (≈ 26.3 µg/mL)
- E/Emax [4]: 0%

Compound: CCN1CCCC(Cn2c(-c3ccccc3C)nc3ccc(-c4ccc(Cl)cc4)cc3c2=O)C1 (stereo not drawn) [listing 1 of 2 here]
- Kb [1]: 3.2 nM
- E/Emax [4]: 12%

Compound: Cc1nc2ccc(Oc3ccc(F)cc3)cc2c(=O)n1C[C@H]1CCCN(C(C)C)C1
- Cmax [9]: 80 ng/mL
- Activity [11]: > 1 µM
- Activity [12]: -23%
- Kb [1]: 11 nM
- Ki [2]: 17 nM
- Cmax [13]: 3400 nM
- Cmax [3]: 220 nM
- Activity [14]: -12%
- Ki [6]: > 1000 nM
- Cmax [26]: 110 ng/mL
- Activity [16]: > 1 µM
- Drug uptake [17]: 19%
- bioavailability [18]: 85%
- solubility [7]: 500 µM (≈ 205 µg/mL)
- Vd [27]: 19.2 L/kg
- Activity [19]: > 1 µM
- Activity [20]: <=5%
- E/Emax [4]: 11%
- AUC [22]: 1300 ng·h/mL
- Activity [23]: > 1 µM
- Activity [24]: Active

Compound: CCN1CCC[C@@H](Cn2c(C(C)C)nc3ccc(-c4ccc(F)cc4)cc3c2=O)C1
- Ki [2]: 5700 nM

Compound: CCN1CCCC(Cn2c(-c3ccccc3C)nc3ccc(-c4ccc(Cl)cc4)cc3c2=O)C1 (stereo not drawn) [listing 2 of 2 here]
- Ki [2]: 1.8 nM
- Cmax [3]: 120 nM
